Source: PubChem BioAssay
In the library only some 1.7% were active in any assay of this set; here they are far more common.
ZTA counter: ZTA (EBV) inhibition in EBNA-1 counter-screen | inhibition, % at 11 µM | P03206 | ZTA-DNA binding, fluorescence polarization | actives 0.15% (n = 320,000); in the data active = inhibition above about 33%
Target sequence (P03206 whole entry, looked up): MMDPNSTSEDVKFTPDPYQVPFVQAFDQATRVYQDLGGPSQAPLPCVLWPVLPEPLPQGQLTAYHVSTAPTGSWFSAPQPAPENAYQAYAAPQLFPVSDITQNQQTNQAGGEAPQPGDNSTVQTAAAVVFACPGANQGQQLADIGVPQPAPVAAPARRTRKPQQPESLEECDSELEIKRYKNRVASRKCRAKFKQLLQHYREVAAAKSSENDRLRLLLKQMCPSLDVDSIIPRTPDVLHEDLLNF
PREPL inh: inhibitors of human prolyl oligopeptidase-like enzyme PREPL; inhibition, % at 5.96 µM; Q4J6C6; actives 0.68% (n = 320,000); AID 2751; recombinant PREPL, fluorescence polarization activity-based probe; in the data active = inhibition above about 43%
UBC13 inh: blocks human UBC13 polyubiquitin chain formation. P61088. TR-FRET. inhibition, % at 20 µM. actives 0.47% (n = 330,000); in the data active = inhibition above about 45%, passing the limit was not always enough
Target sequence (P61088 whole entry, looked up): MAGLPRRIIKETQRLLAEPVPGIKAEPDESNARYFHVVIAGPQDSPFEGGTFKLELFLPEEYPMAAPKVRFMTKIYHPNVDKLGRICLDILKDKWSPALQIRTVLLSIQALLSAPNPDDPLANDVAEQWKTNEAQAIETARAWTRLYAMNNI
Apaf-1 inh: human Apaf-1 inhibition. reconstituted apoptosome caspase-3 activity, DEVD-Rh110 fluorescence. actives 0.71% (n = 330,000). AID 489030. O14727. inhibition, % at 20 µM; active = inhibition of at least 40% at 20 µM
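Material: reconstituted apoptosome with Apaf-1, cytochrome c, caspase-9, procaspase-3, dATP; medium: pH 7.5 Hepes buffer with CHAPS, BSA, DTT; also added: cytochrome c and DEVD-Rh110 substrate; timing: 30 min plus 50 min, RT; signal: Rh110 fluorescence intensity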
EBNA-1 inh: blocks EBNA-1 binding to DNA. EBNA-1 DNA binding, fluorescence polarization. inhibition, % at 14.8 µM. actives 0.34% (n = 300,000). AID 1950; in the data active = inhibition above about 28%
Apaf-1 inh conf: Apaf-1 inhibition, single-dose confirmed | shares compounds with Apaf-1 inh | reconstituted apoptosome, caspase-3 DEVD-Rh110 fluorescence | inhibition, % at 20 µM | actives 25% (n = 1,800);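 active = mean inhibition of at least 40% at 20 µM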
Rh110 interf inh: interferes with Rh110 fluorescence, flagging false Apaf-1 inhibitors | shares compounds with Apaf-1 inh | 1,800 tested, under 10 active | activation (fluorescence interference), % at 20 µM | Rh110 fluorescence interference, quenched caspase reaction;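 active = signal rise of 40% or more at 20 µM, treated as a fluorescence artifact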
Apaf1 inh interf: counter-screen for Apaf-1 inhibitors: fluorescence interference, dose response; shares compounds with Apaf-1 inh; fluorescence interference counterscreen, Apaf-1 assay format; IC50, µM; 460 tested, under 10 active; AID 588538; call rule not given here
Large screens that a line does not name were inactive (follow-up assays come after a bar, where shown).

CSc1nncc(/C(C)=N\Nc2ccccc2)n1	Apaf-1 inh 70.4 | Apaf-1 inh conf inactive | Rh110 interf inh inactive
O=c1cc(-c2cccc([N+](=O)[O-])c2)[nH][nH]1	Apaf-1 inh 67.8 | Apaf-1 inh conf inactive | Rh110 interf inh inactive
Cc1ccccc1-n1c(SCc2c(C)noc2C)nnc1-c1c[nH]c2ccccc12	none
Cc1ccc(C(=O)N/N=C/c2nc3ccccc3n2C)cc1	none
CCN1C(=NCCc2ccccn2)N[C@@H](c2cccc(C(F)(F)F)c2)C(C(=O)OC)=C1C	none (no result: ZTA counter, EBNA-1 inh)
COc1cc2sc3ccc(-c4ccc(N(C)C)nc4)cc3c(=O)c2cc1OC	Apaf-1 inh 44 | Apaf-1 inh conf inactive | Rh110 interf inh inactive
CN(C)CCN(C(=O)c1ccc2c(c1)CCCC2)c1nc2cc3c(cc2s1)OCCO3	Apaf-1 inh 43.6 | Apaf-1 inh conf inactive | Rh110 interf inh inactive
O=C1CCN2C=Nc3cccc4ccc1c2c34	Apaf-1 inh 43 | Apaf-1 inh conf inactive | Rh110 interf inh inactive
COCCCNC(=O)CCSc1ccc(C)cc1	none
CCN1CCN(Cc2ccc(NC(=O)c3cc(NC(=O)c4ccno4)cc(OC)c3)cc2C(F)(F)F)CC1	none
CC/C(=N\Nc1ccccc1[N+](=O)[O-])c1ccc(O)cc1	none
COc1ccc(CN(C(=O)c2ccco2)c2ccc(C)c(C)c2)cc1	none
O=C(COc1ccc2ccc(=O)oc2c1)Nc1ccc(N2CCCCC2)cc1	Apaf-1 inh 47 (no result: EBNA-1 inh) | Apaf-1 inh conf inactive | Rh110 interf inh inactive
C[C@H](CO)N1C[C@H](C)[C@@H](CN(C)Cc2ccc(Cl)c(Cl)c2)Oc2c(NC(=O)Cc3ccccc3)cccc2C1=O	Apaf-1 inh 44 (no result: ZTA counter, EBNA-1 inh) | Apaf-1 inh conf inactive | Rh110 interf inh inactive
COc1ccc2[nH]c3c(c2c1)CCN1C(=O)C(CC(=O)NCCCN(C)C)C[C@H](C(=O)N2CCCCC2)[C@@]31CCc1ccccc1 (stereo not given in full)	none (no result: ZTA counter, PREPL inh, UBC13 inh, EBNA-1 inh)
COc1cccc(C(c2c(C)[nH]n(-c3ccccc3)c2=O)c2c(C)[nH]n(-c3ccccc3)c2=O)c1O	Apaf-1 inh 94 | Apaf-1 inh conf inactive | Rh110 interf inh inactive
COc1ccc(NC(=O)Cn2c(=O)n(-c3ccccc3)c(=O)c3sccc32)c(OC)c1	none
Cc1ccc2c(c1)C(=O)C(=O)N2Cc1ccc(Cl)cc1	Apaf-1 inh 40 (no result: ZTA counter, EBNA-1 inh) | Apaf-1 inh conf inactive | Rh110 interf inh inactive
COc1cccc(C(c2c(C)[nH]n(-c3ccccc3)c2=O)c2c(C)[nH]n(-c3ccccc3)c2=O)c1OC	Apaf-1 inh 97 | Apaf-1 inh conf inactive | Rh110 interf inh inactive
CN(c1ccccc1)S(=O)(=O)c1ccc(C(=O)NCc2ccccc2CN2CCCC2)cc1	none (no result: ZTA counter, PREPL inh, EBNA-1 inh)
CCc1nnc(NC(=O)c2ccc(S(=O)(=O)N3CCCCC3)cc2)s1	Apaf-1 inh 55 | Apaf-1 inh conf inactive | Rh110 interf inh inactive
CC(NC(=O)c1cc2ccccc2o1)c1ccccc1 (stereo not given)	none
CCOC(=O)N1CCN(C(=O)c2ccc(S(=O)(=O)Nc3ccccc3)cc2)CC1	none (no result: ZTA counter, EBNA-1 inh)
C/C=N/NC(=O)c1cc(Br)ccc1O	Apaf-1 inh 57.1 | Apaf-1 inh conf inactive | Rh110 interf inh inactive
COc1ccccc1CNC(=O)CS(=O)(=O)Cc1ccccc1	none
Cc1cc(C)c2nc(N(CCCN(C)C)C(=O)c3ccc4c(c3)CCCC4)sc2c1	Apaf-1 inh 42.2 | Apaf-1 inh conf inactive | Rh110 interf inh inactive
COc1ccc2[nH]c3c(c2c1)CCN1C(=O)C(CC(=O)NCCC2=CCCCC2)C[C@H](C(=O)N2CCOCC2)[C@@]31CCC1CCCC1 (stereo not given in full)	Apaf-1 inh 44 (no result: ZTA counter, PREPL inh, UBC13 inh, EBNA-1 inh) | Apaf-1 inh conf inactive | Rh110 interf inh inactive
O=C1c2ccccc2-c2nnc(-c3ccccc3)cc21	Apaf-1 inh 71.3 | Apaf-1 inh conf inactive | Rh110 interf inh inactive
CCC(C)[C@H](NC(=O)Nc1ccc(C(C)=O)cc1)C(=O)OC (stereo not given in full)	none
Cn1c(=O)c2[nH]c(=O)cnc2n(C)c1=S	Apaf-1 inh 56 | Apaf-1 inh conf inactive | Rh110 interf inh inactive
CCCN(CC(=O)Nc1ccccc1C)C(=O)COc1ccc2c(c1)CCC2	Apaf-1 inh 60.0 | Apaf-1 inh conf inactive | Rh110 interf inh inactive
CN1CCN(C2=C(NS(=O)(=O)c3cccs3)C(=O)c3ccccc3C2=O)CC1	none
O=c1nc2sc3ccccc3n2c(=O)n1-c1cccc(Cl)c1	none
Nc1cccc2nsnc12	Apaf-1 inh 67.7 | Apaf-1 inh conf inactive | Rh110 interf inh inactive
CCOc1cc(NC(=S)NC)c(OCC)cc1NC(=O)c1cccs1	none
CN(C)S(=O)(=O)c1ccc(C(=O)OCC(=O)c2ccc3c(c2)NC(=O)CO3)cc1	none
O=C(COc1ccccc1Cl)Nc1ccc(N2CCCC2)cc1	none
C=CCCN([C@@H](C)C(=O)OC)S(=O)(=O)c1ccccc1Br	none
Cc1cccc(Nc2nc3ccccc3n3nnnc23)c1	none
CCOc1ccc2nc(N(CCN(C)C)C(=O)c3ccc4c(c3)CCCC4)sc2c1	Apaf-1 inh 54.7 | Apaf-1 inh conf inactive | Rh110 interf inh inactive
Cc1[nH]n(-c2ccccc2)c(=O)c1/C=N/N(C)c1ccccc1	Apaf-1 inh 80 | Apaf-1 inh conf inactive | Rh110 interf inh inactive
CCOC(=O)c1c(NC(=O)CN2CCN(C(=O)c3ccco3)CC2)sc2c1CCCC2	Apaf-1 inh 48 | Apaf-1 inh conf inactive | Rh110 interf inh inactive
CCOC(=O)c1c(NC(=O)c2ccco2)sc2c1CCCC2	none
Cc1ccc(S(=O)(=O)N2CCN(C(=O)COC(=O)c3cc([N+](=O)[O-])ccc3NCCO)CC2)c(C)c1	none (no result: ZTA counter, EBNA-1 inh)
Cc1cccc(-c2cc3c(nn2)-c2ccccc2C3=O)c1	Apaf-1 inh 91.1 | Apaf-1 inh conf inactive | Rh110 interf inh inactive
Cc1ccc(NCc2nnc(SCC(=O)Nc3cc(C)on3)n2C)cc1	none
Cc1ccc(NC(=O)CSCC(=O)NNC(=O)c2nn(C)c(=O)c3ccccc23)cc1	none (no result: EBNA-1 inh)
C(=N\NC1=Nc2cccc3cccc1c23)/c1ccccc1	none
[O-][n+]1cccc2c(Br)cc(Br)c(O)c21	Apaf-1 inh 73 | Apaf-1 inh conf inactive | Rh110 interf inh inactive
Cc1[nH]n(-c2ccccc2)c(=O)c1C(=O)c1ccccc1	Apaf-1 inh 61 | Apaf-1 inh conf inactive | Rh110 interf inh inactive
CSc1nncc(/C(C)=N\Nc2cccc(C)c2)n1	Apaf-1 inh 60.5 | Apaf-1 inh conf inactive | Rh110 interf inh inactive
Cc1ccc2c(c1)c1cccc3c1n2CCN3CCC(N)=O	Apaf-1 inh 51 | Apaf-1 inh conf inactive | Rh110 interf inh inactive
COc1cccc(NC(=O)Nc2nnc(Cc3ccc(OC)c(OC)c3)s2)c1	none
Cc1onc(C(=O)Nc2cccnc2Cl)c1[N+](=O)[O-]	none
O=C(NNc1cc(N2CCOCC2)nc(N2CCOCC2)n1)c1ccc(Cl)c(Cl)c1	none
COc1ccc(OC)c(C2=NOC(C(=O)Nc3ccc4c(c3)OCCO4)C2)c1 (stereo not given)	Apaf-1 inh 41.7 | Apaf-1 inh conf inactive | Rh110 interf inh inactive
